Reference: ChEMBL document CHEMBL3243924, “Synthesis and biological activity of 5-fluoro- and 5-methyl-1,3-oxazine-2,6(3H)-dione” (J Med Chem, 1979)

How the values were obtained:
Enterococcus faecium [1] = experiment: Growth inhibition of Streptococcus faecium assessed as [I]/[S] for 50% growth inhibition in presence of 1 uM to 1 mM cytidine; type: functional
Escherichia coli = experiment: Growth inhibition of Escherichia coli; type: functional
Enterococcus faecium [2] = experiment: Growth inhibition of Streptococcus faecium assessed as [I]/[S] for 50% growth inhibition in presence of 1 uM to 1 mM thymine; type: functional
[3] = Stability of the compound in mouse […] cell growth medium assessed as compound degradation
[4] = Stability of the compound in bacterial growth medium assessed as compound degradation at pH 7.2; settings: buffer
How it was run: (§1)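 Compound held in bacterial growth medium at pH 7.2. Degradation was followed as the time-dependent decrease in UV absorbance at 306 nm.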

L1210 = experiment: Growth inhibition of mouse L1210 cells; type: functional
Enterococcus faecium [5] = experiment: Growth inhibition of Streptococcus faecium assessed as [I]/[S] for 50% growth inhibition in presence of 1 uM to 1 mM uracil; type: functional
Enterococcus faecium [6] = experiment: Growth inhibition of Streptococcus faecium assessed as [I]/[S] for 50% growth inhibition in presence of 1 uM to 1 mM 2'-deoxycytidine; type: functional
Enterococcus faecium [7] = experiment: Growth inhibition of Streptococcus faecium assessed as [I]/[S] for 50% growth inhibition in presence of 1 uM to 1 mM uridine; type: functional
Enterococcus faecium [8] = experiment: Growth inhibition of Streptococcus faecium assessed as [I]/[S] for 50% growth inhibition in presence of 1 uM to 1 mM cytosine; type: functional
[9] = Half life in synthetic growth medium at 37 degC
Enterococcus faecium [10] = experiment: Growth inhibition of Streptococcus faecium assessed as [I]/[S] for 50% growth inhibition in presence of 1 uM to 1 mM thymidine; type: functional
Enterococcus faecium [11] = experiment: Growth inhibition of Streptococcus faecium assessed as inhibition index [I]/[S] for 50% growth inhibition in presence of 1 uM to 1 mM 2'-deoxyuridine; type: functional
[12] = Stability of the compound in bacterial growth medium by UV spectra analysis; how it was run: as §1
Enterococcus faecium [13] = experiment: Growth inhibition of Streptococcus faecium; type: functional
[14] = Stability of the compound in synthetic growth medium assessed as compound remaining at 37 degC after 16 hrs; type: physicochemical; settings: read-out: Stability

Stability [4]	half-life [9] [min]	Stability [12]	Compound	Ratio (Enterococcus faecium [1])	ID50 (Escherichia coli)	Ratio (Enterococcus faecium [2])	Stability [3]	ID50 (L1210)	Ratio (Enterococcus faecium [5])	Ratio (Enterococcus faecium [6])	Ratio (Enterococcus faecium [7])	Ratio (Enterococcus faecium [8])	Ratio (Enterococcus faecium [10])	Ratio (Enterococcus faecium [11])	ID50 (Enterococcus faecium [13])	remaining at 16 h [14] [%]
Unstable	240	Unstable	O=c1[nH]cc(F)c(=O)o1	8	1 ×10⁻⁷ M	120	Unstable	1 ×10⁻⁵ M	90	10	90	7	110	100	9 ×10⁻⁸ M	–
–	–	–	O=c1cc[nH]c(=O)o1	–	4 ×10⁻⁷ M	–	–	4 ×10⁻⁵ M	–	–	–	–	–	–	2 ×10⁻⁵ M	15
–	–	–	Cc1c[nH]c(=O)oc1=O	–	3 ×10⁻⁴ M	–	–	>1 ×10⁻⁴ M	–	–	–	–	–	–	>1 ×10⁻⁴ M	–
